From ChEMBL document CHEMBL3870311, “Synthesis and biological evaluation of C1-O-substituted-3-(3-butylamino-2-hydroxy-propoxy)-xanthen-9-one as topoisomerase IIα catalytic inhibitors” (Eur J Med Chem, 2016) come the findings set out here.

Each structure is given as a SMILES string. pIC50: −log10 of the molar value. The source made the active and inactive calls. No cut-off for these calls is given here.

A short description of data set [1]: Cytotoxicity against human HCT15 cells assessed as reduction in cell growth after 72 hrs by CCK8 assay. The data set is classed as functional, cell-based. The following applies: HCT-15, 72 h. In outline: (§1)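 Cells (2~4 x 10^4 per well) seeded overnight in media with 10% FBS, 37 °C, 5% CO₂, then exposed to graded compound concentrations for 72 h. CCK-8 solution added for a further 4 h; absorbance read at 450 nm. IC₅₀ from four-parameter logistic fit; adriamycin, etoposide and camptothecin as positive controls.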

Data set [2] is described as follows: Cytotoxicity against human NCI-N87 cells assessed as reduction in cell growth after 72 hrs by CCK8 assay. The following applies: NCI-N87, 72 h. The data set is classed as functional, cell-based. In outline:
as §1
For orientation: Tetrazolium dyes change colour on reduction, which living cells bring about.

Data set [3] concerns the target T1, DNA topoisomerase 2-alpha (Homo sapiens, UniProt P11388). In words: Inhibition of topoisomerase-2 alpha catalytic activity in human T47D cells assessed as increase in free topoisomerase-2 alpha level at 50 uM after 2 hrs by Western blot method. The data set is classed as cell-based. Put shortly:
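T47D cells (2 x 10^5 per well) seeded overnight, treated 2 h at 37 °C with 50 µM compound or etoposide in serum-free RPMI. Harvested cells washed in PBS, lysed in 62.5 mM Tris-HCl pH 6.8, 1 mM EDTA, 2% SDS with sonication; cleared supernatant run on 10% SDS-PAGE and free topo IIα detected by Western blot.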
(In general: A western blot detects proteins with antibodies after separation by electrophoresis.)

Data set [4] is described as follows: Cytotoxicity against human T47D cells assessed as reduction in cell growth after 72 hrs by CCK8 assay. In kind it is functional, cell-based. In outline: as §1
Data set [5] is described as follows: Cytotoxicity against human HeLa cells assessed as reduction in cell growth after 72 hrs by CCK8 assay. The data set is classed as functional, cell-based. In outline:
as §1

Data set [6] addresses T1, DNA topoisomerase 2-alpha. In words: Inhibition of human topoisomerase-2 alpha at 100 uM using supercoiled pBR322 DNA as substrate after 30 mins by agarose gel electrophoresis method relative to control.
Data set [7] has as its target T1, DNA topoisomerase 2-alpha. In words: Inhibition of human topoisomerase-2 alpha at 20 uM using supercoiled pBR322 DNA as substrate after 30 mins by agarose gel electrophoresis relative to control.
Data set [8] addresses T1, DNA topoisomerase 2-alpha. Kind of data set: Poisoning activity at human topoisomerase-2 alpha assessed as stabilization of enzyme-pBR322 DNA cleavage complex by measuring linear DNA formation at 100 uM after 30 mins by agarose gel electrophoresis. The following applies: 0.5 h.
Data set [9] has as its target T1, DNA topoisomerase 2-alpha. Kind of data set: Poisoning activity at topoisomerase-2 alpha in human T47D cells assessed as induction of DNA damage by measuring comet formation at 5 to 10 uM after 24 hrs by SYBR Green staining based inverted fluorescence microscopic analysis. In kind it is cell-based. Put shortly: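 Alkaline comet assay: T47D cells seeded in six-well plates, treated at ~70% confluence with 5 or 10 µM compound for 24 h, trypsinized, embedded in low-melting agarose. Lysis 30 min at 4 °C, alkaline unwinding (pH>13) 30 min, electrophoresis 20 min at 15 V, SYBR Green stain; imaged by inverted fluorescence microscopy, percent DNA in tail quantified.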

T1 sequence (P11388 whole entry): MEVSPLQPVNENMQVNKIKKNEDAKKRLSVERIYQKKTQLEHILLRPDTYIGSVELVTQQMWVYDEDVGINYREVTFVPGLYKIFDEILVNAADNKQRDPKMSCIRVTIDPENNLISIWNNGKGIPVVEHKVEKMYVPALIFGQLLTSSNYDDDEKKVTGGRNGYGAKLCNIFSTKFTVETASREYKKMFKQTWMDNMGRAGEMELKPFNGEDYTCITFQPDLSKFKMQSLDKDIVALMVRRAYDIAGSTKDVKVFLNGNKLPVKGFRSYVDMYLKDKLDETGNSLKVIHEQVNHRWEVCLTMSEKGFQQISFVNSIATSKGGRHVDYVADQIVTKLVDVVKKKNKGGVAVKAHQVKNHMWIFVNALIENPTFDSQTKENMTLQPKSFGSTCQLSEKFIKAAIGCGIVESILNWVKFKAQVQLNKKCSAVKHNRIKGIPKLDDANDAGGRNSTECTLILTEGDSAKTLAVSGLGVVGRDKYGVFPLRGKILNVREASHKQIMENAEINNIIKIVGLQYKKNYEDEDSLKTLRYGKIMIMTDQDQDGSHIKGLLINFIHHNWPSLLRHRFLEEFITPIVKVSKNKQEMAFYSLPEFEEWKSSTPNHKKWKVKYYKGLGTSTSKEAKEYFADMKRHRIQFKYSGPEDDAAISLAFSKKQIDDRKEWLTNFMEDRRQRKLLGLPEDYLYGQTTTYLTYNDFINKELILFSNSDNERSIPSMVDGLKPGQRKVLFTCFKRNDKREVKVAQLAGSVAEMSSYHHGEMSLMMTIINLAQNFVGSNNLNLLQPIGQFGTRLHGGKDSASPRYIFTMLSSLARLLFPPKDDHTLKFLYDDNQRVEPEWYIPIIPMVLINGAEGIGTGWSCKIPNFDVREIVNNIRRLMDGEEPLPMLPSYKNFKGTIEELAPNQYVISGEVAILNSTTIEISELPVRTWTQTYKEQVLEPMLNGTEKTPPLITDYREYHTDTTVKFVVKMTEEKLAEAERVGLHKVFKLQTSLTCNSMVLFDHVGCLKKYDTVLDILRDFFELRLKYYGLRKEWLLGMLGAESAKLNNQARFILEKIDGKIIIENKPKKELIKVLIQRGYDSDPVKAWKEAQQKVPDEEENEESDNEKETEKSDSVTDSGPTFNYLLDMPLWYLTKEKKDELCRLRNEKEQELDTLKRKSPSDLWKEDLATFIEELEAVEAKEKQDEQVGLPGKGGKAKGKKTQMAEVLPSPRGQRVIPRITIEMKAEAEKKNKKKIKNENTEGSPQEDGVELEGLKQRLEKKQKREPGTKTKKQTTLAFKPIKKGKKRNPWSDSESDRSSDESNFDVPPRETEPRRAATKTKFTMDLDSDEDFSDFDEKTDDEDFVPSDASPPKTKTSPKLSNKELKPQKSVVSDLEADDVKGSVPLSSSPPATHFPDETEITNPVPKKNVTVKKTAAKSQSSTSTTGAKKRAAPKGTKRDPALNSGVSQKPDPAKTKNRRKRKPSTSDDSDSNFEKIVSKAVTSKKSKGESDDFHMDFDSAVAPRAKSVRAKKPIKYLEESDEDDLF

`CCCCNCC(O)COc1cc(OCCc2cccc(Cl)c2)c2c(=O)c3cccc(OC)c3oc2c1` (stereo not given): the pIC50 (as a rule, −log10 of the IC50, conventionally taken in molar units) is 5.83 in data set [1], 6.40 in data set [2], 6.72 in [4] and 5.59 in data set [5]. In addition, the inhibition – broadly, the share of the control response that was lost under treatment – in data set [3] was “Active”. For the same compound, the inhibition in [6] is 62.8%; in data set [7], 20.4%.
With `CCCCNCC(O)COc1cc(OCc2cccc(C(F)(F)F)c2)c2c(=O)c3ccccc3oc2c1` (stereo not given), the negative logarithm of the IC50 (pIC50) is 5.61 in [1], 6.62 in [2], 6.85 in data set [4] and 5.65 in [5]. Besides, the values for the inhibition in [6] and in [7] were 64.6% and 9.3%, respectively.
In the case of `CCCCNCC(O)COc1cc(OCc2ccc(OC)cc2)c2c(=O)c3cccc(OC)c3oc2c1` (stereo not given), the pIC50 was 5.64 in data set [1], 6.60 in [2], 5.82 in data set [4] and 5.74 in [5]. For the same compound, the values for the inhibition in [6] and in data set [7] were 44.8% and 13.9%, respectively.
With `CCCCNCC(O)COc1cc(OCc2cccc(OC)c2)c2c(=O)c3ccccc3oc2c1` (stereo not given), the pIC50 in data set [1] is 5.72; in data set [2], 7.15; in data set [4] it was 5.59; in data set [5], 5.23. Also, the inhibition was 58.7% in data set [6] and 19.5% in data set [7].
For the compound `CCCCNCC(O)COc1cc(OCc2ccc(OC)cc2)c2c(=O)c3ccccc3oc2c1` (stereo not given), the negative logarithm of the IC50 (pIC50) in data set [1] is 5.66; in data set [2], 5.74; in data set [4] it was 5.85; in data set [5], 5.32. In addition, the inhibition in data set [6] came to 55.9%; in data set [7], 21.1%.
For the compound `CCCCNCC(O)COc1cc(OCc2cccc(Cl)c2)c2c(=O)c3cccc(OC)c3oc2c1` (stereo not given), the pIC50 was 5.80 in data set [1], 5.94 in data set [2], 6.17 in data set [4] and 5.62 in data set [5]. The inhibition in data set [6] amounted to 45.4%; in data set [7], 6.3%.
As for `CCCCNCC(O)COc1cc(OCc2ccccc2)c2c(=O)c3cccc(OC)c3oc2c1` (stereo not given), the pIC50 in [1] is 5.68; in data set [2], 5.91; in data set [4], 5.62; in data set [5], 5.65. Moreover, the inhibition in [6] worked out at 51.6%; in data set [7] it was 11.1%.
Regarding `COc1cc([C@@H]2c3cc4c(cc3[C@@H](O[C@@H]3O[C@@H]5CO[C@@H](C)O[C@H]5[C@H](O)[C@H]3O)[C@H]3COC(=O)[C@H]23)OCO4)cc(OC)c1O` [ETOPOSIDE], the pIC50 in [1] is 5.97; in data set [2], 5.89; in data set [4] it was 5.55; in data set [5], 5.00. Moreover, the result in data set [8] and in data set [9] was Active. Moreover, the inhibition in [7] is 45.6%.
For the compound `CCCCNCC(O)COc1cc(OCCc2cccc(Cl)c2)c2c(=O)c3ccccc3oc2c1` (stereo not given), the pIC50 was 5.64 in [1], 6.42 in data set [2], 5.76 in data set [4] and 5.59 in data set [5]. In addition, in data set [3], the inhibition entry is “Active”. For the same compound, the inhibition in data set [6] turned out to be 46.2%; in data set [7] it was 16.6%.
Consider `CCCCCOc1cc(OCC(O)CNCCCC)cc2oc3c(OC)cccc3c(=O)c12` (stereo not given), for which the negative logarithm of the IC50 (pIC50) is 5.74 in [1], 6.32 in [2], 6.11 in data set [4] and 5.42 in data set [5]. The inhibition is 36.3% in data set [6] and 9.5% in data set [7].
As for `CCCCNCC(O)COc1cc(OCCc2ccc(Cl)cc2)c2c(=O)c3ccccc3oc2c1` (stereo not given), the pIC50 is 5.67 in [1], 5.44 in [2], 6.20 in data set [4] and 5.86 in [5]. In addition, in [3], the inhibition result is “Active”. Besides, the results for the inhibition in data set [6] and in data set [7] were 94.4% and 23 to 23.3%, respectively.
